Laboratory results from ChEMBL document CHEMBL2021811, “The discovery of potent and selective pyridopyrimidin-7-one based inhibitors of B-RafV600E kinase” (Bioorg Med Chem Lett, 2012).
The source made the active and inactive calls. The calls are words filed in the database; no cut-off is given here.

How the values were obtained:
[1] = Clearance in mouse at 2.5 mg/kg, iv; assay type: ADME, organism-based; parameters: dose 2.5 mg/kg, route intravenous; settings: in vivo
Outline: (§1)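 Mouse intravenous pharmacokinetics at 2.5 mg/kg. Observed clearance is reported in ml/min/kg and volume of distribution in l/kg.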

[2] = Volume of distribution in mouse at 2.5 mg/kg, iv; assay type: ADME, organism-based; parameters: dose 2.5 mg/kg, route intravenous; settings: in vivo; outline: as §1
[3] = Permeability across human Caco2 cells; assay type: ADME, cell-based; settings: Caco-2, read-out: permeability
Outline: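 Caco-2 monolayer permeability is reported as a class: low <2 × 10^-6 cm/s, medium 2–8 × 10^-6 cm/s, high >8 × 10^-6 cm/s.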

[4] = AUC in mouse at 30 mg/kg, po; assay type: ADME, organism-based; parameters: dose 30 mg/kg, route oral; settings: plasma
[5] = Oral bioavailability in mouse at 30 mg/kg; assay type: ADME, organism-based; settings: in vivo
[6] = target: T1, Serine/threonine-protein kinase B-raf (Homo sapiens, UniProt P15056, V600E); assay: Inhibition of full-length B-Raf V600E mutant in human MALME-3M cells assessed as reduction in basal ERK1/2 phosphorylation incubated for 1 hr; assay type: cell-based
T1 sequence (P15056 2-766 V600E limits assumed): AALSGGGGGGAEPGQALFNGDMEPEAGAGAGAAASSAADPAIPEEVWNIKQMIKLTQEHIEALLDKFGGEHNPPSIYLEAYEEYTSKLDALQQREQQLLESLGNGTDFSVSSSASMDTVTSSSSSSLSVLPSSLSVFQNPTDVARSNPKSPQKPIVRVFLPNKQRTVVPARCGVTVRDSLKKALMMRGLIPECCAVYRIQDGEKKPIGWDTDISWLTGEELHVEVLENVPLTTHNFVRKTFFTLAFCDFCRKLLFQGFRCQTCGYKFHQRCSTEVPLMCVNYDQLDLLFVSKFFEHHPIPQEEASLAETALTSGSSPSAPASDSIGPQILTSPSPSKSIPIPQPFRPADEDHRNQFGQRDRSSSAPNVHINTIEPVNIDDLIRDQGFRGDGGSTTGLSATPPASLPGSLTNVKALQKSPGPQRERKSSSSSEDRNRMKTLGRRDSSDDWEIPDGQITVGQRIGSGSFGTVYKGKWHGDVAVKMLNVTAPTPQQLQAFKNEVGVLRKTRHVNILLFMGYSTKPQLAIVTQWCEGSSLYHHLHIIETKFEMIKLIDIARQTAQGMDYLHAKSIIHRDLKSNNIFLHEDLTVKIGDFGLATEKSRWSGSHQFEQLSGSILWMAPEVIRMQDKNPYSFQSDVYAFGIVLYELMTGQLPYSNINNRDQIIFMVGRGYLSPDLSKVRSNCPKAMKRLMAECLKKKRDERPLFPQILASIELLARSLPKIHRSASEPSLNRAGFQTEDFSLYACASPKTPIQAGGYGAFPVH

[7] = target: T1, Serine/threonine-protein kinase B-raf; assay: Inhibition of full-length B-Raf V600E mutant assessed as reduction in incorporation of radiolabeled phosphate from [gamma-33P]ATP into FSBA-modified wild-type MEK.
[8] = target: Proto-oncogene tyrosine-protein kinase Src (Homo sapiens) (UniProt P12931); assay: Inhibition of SRC at 1 uM
Proto-oncogene tyrosine-protein kinase Src (Homo sapiens), sequence (P12931 2-536 limits assumed): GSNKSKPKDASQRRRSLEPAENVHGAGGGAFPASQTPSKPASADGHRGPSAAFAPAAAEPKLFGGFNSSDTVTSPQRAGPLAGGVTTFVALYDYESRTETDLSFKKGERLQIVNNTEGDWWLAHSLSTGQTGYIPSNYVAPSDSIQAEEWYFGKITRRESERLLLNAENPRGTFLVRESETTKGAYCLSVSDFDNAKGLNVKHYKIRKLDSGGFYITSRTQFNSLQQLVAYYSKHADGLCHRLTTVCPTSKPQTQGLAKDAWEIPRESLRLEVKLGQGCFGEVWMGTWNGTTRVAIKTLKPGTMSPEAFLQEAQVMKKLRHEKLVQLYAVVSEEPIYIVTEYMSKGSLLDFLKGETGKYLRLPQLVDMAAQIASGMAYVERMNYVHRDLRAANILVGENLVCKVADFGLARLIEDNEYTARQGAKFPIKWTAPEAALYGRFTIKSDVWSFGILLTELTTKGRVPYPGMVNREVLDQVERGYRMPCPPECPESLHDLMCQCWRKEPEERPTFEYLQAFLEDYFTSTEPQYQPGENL

[9] = target: Tyrosine-protein kinase Lck (Homo sapiens) (UniProt P06239); assay: Inhibition of LCK at 1 uM
Tyrosine-protein kinase Lck (Homo sapiens), sequence (P06239 2-509 limits assumed): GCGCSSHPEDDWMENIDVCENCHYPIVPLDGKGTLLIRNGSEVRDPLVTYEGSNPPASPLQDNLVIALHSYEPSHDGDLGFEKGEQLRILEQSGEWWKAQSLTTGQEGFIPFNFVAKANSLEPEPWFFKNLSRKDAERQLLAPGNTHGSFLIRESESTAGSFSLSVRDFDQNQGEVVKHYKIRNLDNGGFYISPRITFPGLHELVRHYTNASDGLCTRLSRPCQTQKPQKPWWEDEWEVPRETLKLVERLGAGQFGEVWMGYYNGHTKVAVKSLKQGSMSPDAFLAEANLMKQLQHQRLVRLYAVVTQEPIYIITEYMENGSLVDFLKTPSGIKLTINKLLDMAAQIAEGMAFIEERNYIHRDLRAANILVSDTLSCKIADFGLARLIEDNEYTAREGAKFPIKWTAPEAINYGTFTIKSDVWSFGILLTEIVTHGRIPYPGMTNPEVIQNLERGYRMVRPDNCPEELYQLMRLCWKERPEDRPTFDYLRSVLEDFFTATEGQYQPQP

[10] = target: Vascular endothelial growth factor receptor 2 (Homo sapiens) (UniProt P35968); assay: Inhibition of KDR at 1 uM
Vascular endothelial growth factor receptor 2 (Homo sapiens), sequence (P35968 whole entry): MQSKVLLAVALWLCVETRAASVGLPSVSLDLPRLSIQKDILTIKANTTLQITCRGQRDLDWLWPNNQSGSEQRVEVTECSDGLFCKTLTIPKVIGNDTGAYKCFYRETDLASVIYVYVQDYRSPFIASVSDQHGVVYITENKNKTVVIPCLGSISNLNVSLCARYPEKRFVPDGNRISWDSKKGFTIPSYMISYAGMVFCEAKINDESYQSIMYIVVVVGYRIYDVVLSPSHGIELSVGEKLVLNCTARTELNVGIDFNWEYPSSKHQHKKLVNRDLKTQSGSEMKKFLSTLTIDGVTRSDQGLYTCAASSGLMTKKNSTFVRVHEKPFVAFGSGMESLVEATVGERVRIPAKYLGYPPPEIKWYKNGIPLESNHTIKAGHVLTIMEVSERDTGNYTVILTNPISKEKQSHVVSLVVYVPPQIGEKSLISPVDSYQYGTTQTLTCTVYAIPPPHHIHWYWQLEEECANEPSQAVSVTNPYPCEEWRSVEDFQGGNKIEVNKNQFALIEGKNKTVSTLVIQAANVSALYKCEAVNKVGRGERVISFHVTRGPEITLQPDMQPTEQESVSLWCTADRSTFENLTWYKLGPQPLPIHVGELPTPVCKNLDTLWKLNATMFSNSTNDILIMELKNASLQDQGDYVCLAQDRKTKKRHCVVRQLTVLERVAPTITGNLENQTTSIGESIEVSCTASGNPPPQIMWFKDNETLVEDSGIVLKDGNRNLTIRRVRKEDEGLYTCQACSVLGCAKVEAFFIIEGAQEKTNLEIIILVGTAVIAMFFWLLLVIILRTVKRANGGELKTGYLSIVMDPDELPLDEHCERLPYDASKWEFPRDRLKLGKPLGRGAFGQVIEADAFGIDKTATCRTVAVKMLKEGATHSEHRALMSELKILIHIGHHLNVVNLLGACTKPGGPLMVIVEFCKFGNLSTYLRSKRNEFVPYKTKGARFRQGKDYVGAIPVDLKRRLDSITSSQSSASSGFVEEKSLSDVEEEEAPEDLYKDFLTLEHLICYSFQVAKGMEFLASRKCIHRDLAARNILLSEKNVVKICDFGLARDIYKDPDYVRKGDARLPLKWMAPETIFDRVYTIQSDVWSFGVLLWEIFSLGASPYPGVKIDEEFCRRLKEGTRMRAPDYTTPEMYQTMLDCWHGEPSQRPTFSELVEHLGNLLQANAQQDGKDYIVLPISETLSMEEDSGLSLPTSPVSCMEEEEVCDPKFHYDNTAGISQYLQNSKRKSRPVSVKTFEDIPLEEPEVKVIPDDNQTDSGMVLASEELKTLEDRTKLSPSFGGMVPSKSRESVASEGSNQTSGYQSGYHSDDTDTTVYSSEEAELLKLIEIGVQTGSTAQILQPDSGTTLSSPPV

[11] = target: Tyrosine-protein kinase Fgr (Homo sapiens) (UniProt P09769); assay: Inhibition of FGR at 1 uM
Tyrosine-protein kinase Fgr (Homo sapiens), sequence (P09769 2-529 limits assumed): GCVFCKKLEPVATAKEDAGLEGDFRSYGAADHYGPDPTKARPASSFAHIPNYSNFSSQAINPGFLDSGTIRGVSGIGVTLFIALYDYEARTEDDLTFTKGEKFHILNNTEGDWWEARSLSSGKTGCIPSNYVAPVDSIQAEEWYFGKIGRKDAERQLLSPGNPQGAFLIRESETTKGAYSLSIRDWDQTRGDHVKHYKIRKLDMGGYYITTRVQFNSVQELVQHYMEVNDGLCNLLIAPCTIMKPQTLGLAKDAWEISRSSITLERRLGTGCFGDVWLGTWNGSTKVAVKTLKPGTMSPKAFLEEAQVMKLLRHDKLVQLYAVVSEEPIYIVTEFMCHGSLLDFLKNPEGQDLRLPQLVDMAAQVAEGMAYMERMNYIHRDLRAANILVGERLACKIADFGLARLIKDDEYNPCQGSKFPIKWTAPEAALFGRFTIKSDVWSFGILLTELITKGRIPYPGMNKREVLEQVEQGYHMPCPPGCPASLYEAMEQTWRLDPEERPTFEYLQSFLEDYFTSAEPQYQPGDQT

[12] = target: Tyrosine-protein kinase ABL1 (Homo sapiens) (UniProt P00519); assay: Inhibition of ABL at 1 uM
Tyrosine-protein kinase ABL1 (Homo sapiens), sequence (P00519 whole entry, the tested form may be a part): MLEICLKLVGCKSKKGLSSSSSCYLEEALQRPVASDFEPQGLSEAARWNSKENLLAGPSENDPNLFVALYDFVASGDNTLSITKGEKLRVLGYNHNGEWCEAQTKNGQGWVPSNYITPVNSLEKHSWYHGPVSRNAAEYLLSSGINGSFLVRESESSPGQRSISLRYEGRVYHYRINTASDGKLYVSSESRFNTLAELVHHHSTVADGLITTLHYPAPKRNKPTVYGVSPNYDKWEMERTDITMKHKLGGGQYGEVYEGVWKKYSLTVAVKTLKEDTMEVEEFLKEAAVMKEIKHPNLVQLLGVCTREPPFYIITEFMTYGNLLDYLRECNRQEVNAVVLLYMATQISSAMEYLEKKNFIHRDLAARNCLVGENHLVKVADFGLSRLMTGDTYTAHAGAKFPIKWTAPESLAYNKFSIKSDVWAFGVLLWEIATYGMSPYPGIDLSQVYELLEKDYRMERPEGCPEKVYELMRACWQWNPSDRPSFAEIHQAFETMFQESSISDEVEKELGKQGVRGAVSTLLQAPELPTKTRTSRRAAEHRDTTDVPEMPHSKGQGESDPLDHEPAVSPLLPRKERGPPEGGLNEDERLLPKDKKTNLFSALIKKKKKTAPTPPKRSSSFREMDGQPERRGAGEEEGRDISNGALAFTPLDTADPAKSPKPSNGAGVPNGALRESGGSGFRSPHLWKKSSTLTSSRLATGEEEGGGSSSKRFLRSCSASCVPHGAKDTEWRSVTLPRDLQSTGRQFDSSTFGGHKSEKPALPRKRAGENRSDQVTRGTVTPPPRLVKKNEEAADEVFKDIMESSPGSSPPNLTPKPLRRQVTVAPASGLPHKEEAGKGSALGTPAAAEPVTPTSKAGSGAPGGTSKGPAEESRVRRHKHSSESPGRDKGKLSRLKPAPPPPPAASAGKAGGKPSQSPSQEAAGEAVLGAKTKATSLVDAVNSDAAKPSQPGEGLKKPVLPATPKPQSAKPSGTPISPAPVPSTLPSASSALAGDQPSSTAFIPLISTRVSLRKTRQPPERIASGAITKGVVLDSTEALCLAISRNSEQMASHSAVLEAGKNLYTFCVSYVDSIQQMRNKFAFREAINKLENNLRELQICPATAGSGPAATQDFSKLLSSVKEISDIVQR

[13] = target: LIM domain kinase 1 (Homo sapiens) (UniProt P53667); assay: Inhibition of human LIMK1 at 1 uM in presence of ATP at level equals to ~ Km of ATP
[14] = target: Serine/threonine-protein kinase B-raf (Homo sapiens) (UniProt P15056); assay: Inhibition of human B-raf at 1 uM in presence of ATP at level equals to ~ Km of ATP
[15] = target: RAF proto-oncogene serine/threonine-protein kinase (Homo sapiens) (UniProt P04049); assay: Inhibition of human C-raf at 1 uM in presence of ATP at level equals to ~ Km of ATP
[16] = Antitumor activity against B-Raf V600E mutant expressing human LOX cells xenografted in mouse assessed as tumor growth inhibition at 30 mg/kg, QD from day 1 to day 4 measured on day 5; assay type: functional; settings: read-out: TGI
Outline: (§2)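 Nude mice bearing established LOX (B-Raf V600E) xenografts were dosed at 30 mg/kg once daily on days 1–4, with vehicle controls at 10 ml/kg. Tumor volume was measured on days 1, 3, 5, 8 and 11.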

[17] = Antitumor activity against B-Raf V600E mutant expressing human LOX cells xenografted in mouse assessed as tumor growth inhibition at 30 mg/kg, QD from day 1 to day 4 measured on day 8; assay type: functional; settings: read-out: TGI; outline: as §2
[18] = Antitumor activity against B-Raf V600E mutant expressing human LOX cells xenografted in mouse assessed as tumor growth inhibition at 30 mg/kg, QD from day 1 to day 4 measured on day 11; assay type: functional; settings: read-out: TGI; outline: as §2

Row | Structure (SMILES) | IC50 [6] | IC50 [7] | further results
1 | CCCS(=O)(=O)Nc1ccc(F)c(-c2ccc3ccncc3c2)c1F |  | 340 nM | 
2 | CCCS(=O)(=O)Nc1ccc(F)c(-c2ccc3nc(N)ncc3c2)c1 |  | > 10000 nM | 
3 | CCCS(=O)(=O)Nc1ccc(F)c(-c2ccc3ccncc3n2)c1F |  | 3610 nM | 
4 | CCCS(=O)(=O)Nc1ccc(F)c(-c2cc3cnccc3n(CCc3ccccc3)c2=O)c1F | 1160 nM | 13 nM | 
5 | CCCS(=O)(=O)Nc1ccc(F)c(-c2ccc3nc(N)ncc3c2)c1F | 682 nM | 140 nM | 
6 | CCCS(=O)(=O)Nc1ccc(F)c(-c2cc3cnccc3cn2)c1F | 703 nM | 241 nM | 
7 | CCCS(=O)(=O)Nc1ccc(F)c(-c2cc3cncc(Br)c3cn2)c1F | 469 nM | 72 nM | 
8 | CCCS(=O)(=O)Nc1ccc(F)c(-c2cc3ccncc3[nH]2)c1F |  | > 10000 nM | 
9 | CCCS(=O)(=O)Nc1ccc(C)c(-c2ccc3nc(N)ncc3c2)c1 | > 10000 nM | 128 nM | 
10 | CCCS(=O)(=O)Nc1ccc(F)c(-c2ccc3cc(N)ncc3c2)c1F |  | 549 nM | 

More lines, main results first:

Row | IC50 [6] | IC50 [7] | Structure (SMILES) | further results
11 | 31 nM | 6 nM | CCCS(=O)(=O)Nc1ccc(F)c(-c2cc3cnc(NCCO)nc3n(C)c2=O)c1F | clearance [1]: 74 mL/min/kg; Vd [2]: 1 L/kg; Papp [3]: > 8 ×10⁻⁶ cm/s; AUC [4]: 1 µM·h; bioavailability [5]: 18%
12 | 3 nM | 0.5 nM | CCCS(=O)(=O)Nc1ccc(F)c(-c2cc3cnc(Nc4cccnc4)nc3n(C)c2=O)c1F | inhibition [8]: > 90%; inhibition [9]: > 90%; inhibition [10]: > 90%; inhibition [11]: > 90%; inhibition [12]: > 90%
13 | 73 nM | 15 nM | CCCS(=O)(=O)Nc1ccc(F)c(-c2cc3cnc(NC4CCOCC4)nc3n(C)c2=O)c1F | 
14 | 41 nM |  | CCCS(=O)(=O)Nc1ccc(F)c(-c2cc3cnc(NCCCO)nc3n(C)c2=O)c1F | Vd [2]: 20 L/kg; Papp [3]: > 8 ×10⁻⁶ cm/s; AUC [4]: 20 µM·h
15 | 27 nM | 3 nM | CCCS(=O)(=O)Nc1ccc(F)c(-c2cc3cnc(NCC4CC4)nc3n(C)c2=O)c1F | inhibition [13]: > 80%; inhibition [14]: Active; inhibition [15]: Active; clearance [1]: 3 mL/min/kg; Vd [2]: 0.46 L/kg; Papp [3]: > 8 ×10⁻⁶ cm/s; AUC [4]: 133 µM·h; bioavailability [5]: 33%; inhibition in vivo at 30 mg/kg [16]: 74%; inhibition in vivo at 30 mg/kg [17]: 96%; inhibition in vivo at 30 mg/kg [18]: 97%
16 | 45 nM | 9 nM | CCCS(=O)(=O)Nc1ccc(F)c(-c2cc3cnc(NC)nc3n(C)c2=O)c1F | 
17 | 445 nM | 71 nM | CCCS(=O)(=O)Nc1ccc(F)c(-c2cc3cnccc3c(=O)n2C)c1F | 
18 | 93 nM | 10 nM | CCCS(=O)(=O)Nc1ccc(F)c(-c2cc3cnc(N)nc3n(C)c2=O)c1F | 
19 | 1 nM | 0.4 nM | CCCS(=O)(=O)Nc1ccc(F)c(-c2cc3cnc(Nc4cnn(C)c4)nc3n(C)c2=O)c1F | inhibition [8]: > 90%; inhibition [9]: > 90%; inhibition [10]: > 90%; inhibition [11]: > 90%; inhibition [12]: > 90%
20 | 5 nM | 0.5 nM | CCCS(=O)(=O)Nc1ccc(F)c(-c2cc3cnc(Nc4ccccc4)nc3n(C)c2=O)c1F | inhibition [8]: > 90%; inhibition [9]: > 90%; inhibition [10]: > 90%; inhibition [11]: > 90%; inhibition [12]: > 90%
